Experimental data of several laboratories.
Target: Activin receptor type-1B (ACVR1B, Homo sapiens, UniProt P36896)
Sequence (P36896 24-505, as in one of the studies): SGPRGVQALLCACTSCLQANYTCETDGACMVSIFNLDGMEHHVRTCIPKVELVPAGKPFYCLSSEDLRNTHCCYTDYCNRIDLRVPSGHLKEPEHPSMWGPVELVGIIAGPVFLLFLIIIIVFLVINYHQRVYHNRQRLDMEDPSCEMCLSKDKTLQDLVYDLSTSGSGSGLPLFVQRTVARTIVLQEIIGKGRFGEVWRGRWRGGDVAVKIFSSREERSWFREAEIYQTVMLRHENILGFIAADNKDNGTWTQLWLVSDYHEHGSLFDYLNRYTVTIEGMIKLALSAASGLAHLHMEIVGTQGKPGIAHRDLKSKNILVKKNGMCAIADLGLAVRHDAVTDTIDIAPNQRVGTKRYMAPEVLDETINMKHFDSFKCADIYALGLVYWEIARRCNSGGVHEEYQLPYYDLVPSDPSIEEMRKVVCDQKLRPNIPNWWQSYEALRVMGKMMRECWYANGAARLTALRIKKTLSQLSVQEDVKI

SMILES	effect on	action	method	concentration	quantity	result
CC#CC(=O)N1CCC[C@H]1c1nc(-c2ccc(C(=O)Nc3ccccn3)cc2)c2c(N)nccn12	enzyme activity	inhibitor		1 µM	inhibition	1%
C1=C/COCc2cc(ccc2OCCN2CCCC2)Nc2nccc(n2)-c2cccc(c2)COC/1	binding			0.1 µM	remaining binding	91%
CCCCC(=O)Nc1ccc(-c2ccc3ncn(CCC)c(=O)c3c2)cn1	binding		competition with immobilised ligand	0.5 µM	remaining binding	87%
Cc1ccc(NC(=O)c2ccnc(C(F)(F)F)c2)cc1-c1cc(OCCO)nc(N2CCOCC2)c1	binding		competition with immobilised ligand	1 µM	remaining binding	99%
COc1ccc2oc(-c3ccc4nc(N)oc4c3)c/c(=N\c3ccccc3NC(=O)CCN)c2c1	binding			1 µM	remaining binding	108%
C[C@H]1CC[C@H](n2c3cnccc3c3cnc(Nc4ccc5c(n4)CCN(C(=O)CO)C5)nc32)CC1	cell-free assay		competition with immobilised ligand	1 µM	remaining binding	96%
C#Cc1cnc(Nc2ccnc(CO)c2)nc1Nc1ccccc1S(C)(=O)=NC#N (stereo not drawn)	cell-free assay			1 µM	remaining signal	52%
C=CC(=O)N1CCC([C@@H]2CCNc3c(C(N)=O)c(-c4ccc(Oc5ccccc5)cc4)nn32)CC1	enzyme activity	inhibitor		1 µM	inhibition	5%
N#Cc1ccc(NC(=O)Nc2ccccc2)cc1	cell-free assay		competition with immobilised ligand	25 µM	remaining binding	100%
